According to ChEMBL document CHEMBL4834433, “Calcitonin gene-related peptide (CGRP) receptor antagonists: Heterocyclic modification of a novel azepinone lead” (Bioorg Med Chem Lett, 2021):
pIC50, pKi: −log10 of the molar value. ≈ marks a conversion by molar mass, not a printed value.

Legend:
[1] = biological target: T1, Calcitonin gene-related peptide type 1 receptor (Homo sapiens, UniProt O60894+Q16602); assay: Displacement of [125I]CGRP from human CGRP receptor in human SK-N-MC cells measured after 2 hrs by scintillation counting analysis; type: cell-based
Cytochrome P450 3A4 = Cytochrome P450 3A4 (Homo sapiens, UniProt P08684); assay: Time dependent inhibition of CYP3A4 (unknown origin) measured after 30 mins; type: ADME
[2] = Microsomal stability in monkey microsomes assessed as parent compound remaining at […] measured after 10 mins; type: ADME, Macaca mulatta, Liver, Microsome; conditions: rhesus monkey, read-out: Stabilty
[3] = Microsomal stability in human liver microsomes assessed as parent compound remaining at […] measured after 10 mins; type: ADME; conditions: read-out: Stabilty
[4] = Microsomal stability in rat microsomes assessed as parent compound remaining at […] measured after 10 mins; type: ADME, Microsome; conditions: read-out: Stabilty
[5] = Solubility in phosphate buffer at pH 7 using amorphous form of sample; type: physicochemical
Procedure, shortened: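 Solubility of the amorphous solid was measured in 50 mM phosphate buffer, pH 7.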

[6] = Total plasma concentration in human CGRPalpha-induced migraine marmoset model at 7 mg/kg, sc measured after 15 to 105 mins; type: ADME, organism-based, Callithrix jacchus; conditions: in vivo, time 15-105 min
Procedure, shortened: (§1)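 In anesthetized marmosets given the antagonist sc at 0 min and iv hαCGRP (10 µg/kg) at −30, +15, +60 and +105 min, total plasma levels were taken at the 15, 60 and 105 min postdose test times.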

Callithrix jacchus [7] = assay: Antimigraine activity in human CGRPalpha-induced migraine marmoset model assessed as reduction in facial blood flow at 7 mg/kg, sc administered 30 mins after CGRPalpha stimulation measured after 15 mins by laser doppler method relative to control; type: functional; parameters: scale not given: the % may be the effect or the level left; conditions: 0.25 h
Procedure, shortened: (§2)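 Marmosets were anesthetized. Facial blood flow was raised by iv hαCGRP (10 µg/kg) given at −30, +15, +60 and +105 min relative to sc antagonist dosing at 0 min. Blood flow was read by laser Doppler flowmetry. Inhibition of the CGRP-induced increase was expressed against the predose vehicle control response at −30 min.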

[8] = Fraction unbound in plasma of human CGRPalpha-induced migraine marmoset model at 7 mg/kg, sc measured after 15 to 105 mins; type: ADME, organism-based, Callithrix jacchus; conditions: time 15-105 min
Callithrix jacchus [9] = assay: Antimigraine activity in human CGRPalpha-induced migraine marmoset model assessed as reduction in facial blood flow at 3 mg/kg, sc administered 30 mins after CGRPalpha stimulation measured after 15 to 105 mins by laser doppler method relative to control; type: functional; parameters: scale not given: the % may be the effect or the level left; conditions: time 15-105 min; procedure, shortened: as §2
[10] = Permeability form apical to basolateral side in human Caco2 cells; type: ADME, cell-based; conditions: Caco-2, read-out: permeability
[11] = Cmax in rat at 10 mg/kg, po; type: ADME, organism-based; parameters: route oral, dose 10 mg/kg; conditions: in vivo
Procedure, shortened: (§3)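 Rats received a single 10 mg/kg oral dose in 80% PEG400/10% DMAC/10% Tween 80.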

[12] = Total plasma concentration in human CGRPalpha-induced migraine marmoset model at 3 mg/kg, sc measured after 15 to 105 mins; type: ADME, organism-based, Callithrix jacchus; conditions: in vivo, time 15-105 min; procedure, shortened: as §1
[13] = Oral bioavailability in rat at 10 mg/kg; type: ADME, organism-based; conditions: in vivo; procedure, shortened: as §3
Callithrix jacchus [14] = assay: Antimigraine activity in human CGRPalpha-induced migraine marmoset model assessed as reduction in facial blood flow at 7 mg/kg, sc administered 30 mins after CGRPalpha stimulation measured after 60 mins by laser doppler method relative to control; type: functional; parameters: scale not given: the % may be the effect or the level left; conditions: 1 h; procedure, shortened: as §2
[15] = Cmax in Cynomolgus monkey at 10 mg/kg, po; type: ADME, organism-based, Macaca fascicularis; parameters: route oral, dose 10 mg/kg; conditions: in vivo
[16] = biological target: T1, Calcitonin gene-related peptide type 1 receptor; assay: Antagonist activity against human CGRP receptor in human SK-N-MC cells assessed as inhibition of CGRP-stimulated cAMP production; type: functional, cell-based
Callithrix jacchus [17] = assay: Antimigraine activity in human CGRPalpha-induced migraine marmoset model assessed as reduction in facial blood flow at 7 mg/kg, sc administered 30 mins after CGRPalpha stimulation measured after 105 mins by laser doppler method relative to control; type: functional; parameters: scale not given: the % may be the effect or the level left; conditions: 1.75 h; procedure, shortened: as §2
[18] = Permeability of compound at pH 7.4 by PAMPA assay; type: ADME; conditions: read-out: permeability
[19] = Permeability form basolateral to apical side in human Caco2 cells; type: ADME, cell-based; conditions: Caco-2, read-out: permeability
[20] = Permeability of compound at pH 5.5 by PAMPA assay; type: ADME; conditions: read-out: permeability
Callithrix jacchus [21] = assay: Antimigraine activity in human CGRPalpha-induced migraine marmoset model assessed as reduction in facial blood flow at 7 mg/kg, sc administered 30 mins after CGRPalpha stimulation measured after 15 to 105 mins by laser doppler method relative to control; type: functional; parameters: scale not given: the % may be the effect or the level left; conditions: time 15-105 min; procedure, shortened: as §2

T1 sequence (Q16602 whole entry, one chain of several): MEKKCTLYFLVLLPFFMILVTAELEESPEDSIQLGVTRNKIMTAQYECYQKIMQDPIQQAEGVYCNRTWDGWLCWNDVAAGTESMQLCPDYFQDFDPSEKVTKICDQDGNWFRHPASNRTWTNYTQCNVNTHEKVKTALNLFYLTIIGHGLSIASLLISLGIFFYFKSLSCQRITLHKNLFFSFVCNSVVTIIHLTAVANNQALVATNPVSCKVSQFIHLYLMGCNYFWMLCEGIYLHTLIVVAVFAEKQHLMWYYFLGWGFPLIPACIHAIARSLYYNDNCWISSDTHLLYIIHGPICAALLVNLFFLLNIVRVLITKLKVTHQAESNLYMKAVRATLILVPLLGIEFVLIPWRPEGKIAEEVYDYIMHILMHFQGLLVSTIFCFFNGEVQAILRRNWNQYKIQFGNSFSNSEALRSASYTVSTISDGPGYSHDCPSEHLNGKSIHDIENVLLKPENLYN
Sequence of Cytochrome P450 3A4 (P08684 whole entry): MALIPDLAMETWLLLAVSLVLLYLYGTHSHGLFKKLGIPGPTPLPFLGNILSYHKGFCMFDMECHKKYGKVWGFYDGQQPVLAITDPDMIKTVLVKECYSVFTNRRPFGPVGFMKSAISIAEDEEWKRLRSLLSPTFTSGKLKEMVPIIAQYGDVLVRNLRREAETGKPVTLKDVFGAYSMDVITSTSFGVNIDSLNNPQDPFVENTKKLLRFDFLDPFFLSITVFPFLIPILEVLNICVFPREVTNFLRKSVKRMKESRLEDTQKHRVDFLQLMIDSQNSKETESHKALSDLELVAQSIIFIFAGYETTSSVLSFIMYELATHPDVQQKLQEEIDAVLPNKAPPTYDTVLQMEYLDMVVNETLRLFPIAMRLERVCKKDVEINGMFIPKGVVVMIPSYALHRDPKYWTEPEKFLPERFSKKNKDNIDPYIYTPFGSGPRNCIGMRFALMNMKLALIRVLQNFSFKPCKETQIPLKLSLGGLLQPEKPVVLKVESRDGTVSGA

pKi [1]	remaining at 10 min [2]	remaining at 10 min [3]	remaining at 10 min [4]	Cmax [11]	SMILES	also measured
10.34	–	–	–	–	O=C(C[C@@H]1Cc2cc(Cl)c3[nH]ncc3c2CN(CC(F)(F)F)C1=O)N1CCC(N2CCc3ccccc3NC2=O)CC1	pIC50 (Cytochrome P450 3A4): 7.00
9.77	24%	26%	7%	–	O=C(C[C@@H]1Cc2cc(Cl)c3[nH]cnc3c2CN(CC(F)(F)F)C1=O)N1CCC(N2CCc3ccccc3NC2=O)CC1	–
10.82	75%	36%	35%	96 nM	Cn1c(=O)[nH]c2c(Cl)cc3c(c21)CN(CC(F)(F)F)C(=O)[C@H](CC(=O)N1CCC(N2CCc4ccccc4NC2=O)CC1)C3	solubility [5]: < 1 µg/mL; concentration [6]: 170 nM; Activity (Callithrix jacchus [7]): 57%; fraction unbound [8]: 0.023; Activity (Callithrix jacchus [9]): 79%; Papp A→B [10]: < 1.5 ×10⁻⁶ cm/s; pIC50 (Cytochrome P450 3A4): 5.09; concentration [12]: 40 nM; bioavailability [13]: 1%; Activity (Callithrix jacchus [14]): 87%; Cmax [15]: 35 nM; pIC50 [16]: 10.22; Activity (Callithrix jacchus [17]): 85%; Papp [18]: 19.2 ×10⁻⁶ cm/s; Papp B→A [19]: 19.6 ×10⁻⁶ cm/s
10.72	71%	60%	41%	3 nM	O=C(C[C@@H]1Cc2cc(Cl)c3[nH]c(=O)[nH]c3c2CN(CC(F)(F)F)C1=O)N1CCC(N2CCc3ccccc3NC2=O)CC1	–
9.89	28%	91%	82%	4 nM	O=C(C[C@@H]1Cc2cc(Cl)c3c(c2CN(CC(F)(F)F)C1=O)C(F)(F)C(=O)N3)N1CCC(n2c(=O)[nH]c3ncccc32)CC1	solubility [5]: 15 µg/mL (≈ 23.9 µM); concentration [6]: 140 nM; Activity (Callithrix jacchus [7]): 47%; fraction unbound [8]: 0.054; Papp A→B [10]: < 1.5 ×10⁻⁶ cm/s; pIC50 (Cytochrome P450 3A4): < 4.40; Activity (Callithrix jacchus [14]): 48%; Papp [20]: 9.9 ×10⁻⁶ cm/s; Activity (Callithrix jacchus [17]): 56%; Papp [18]: 8.7 ×10⁻⁶ cm/s; Papp B→A [19]: 25.7 ×10⁻⁶ cm/s
9.36	64%	62%	90%	–	O=C(C[C@@H]1Cc2cc(Cl)c3[nH]nnc3c2CN(CC(F)(F)F)C1=O)N1CCC(n2c(=O)[nH]c3ncccc32)CC1	–
10.70	87%	58%	54%	270 nM	O=C(C[C@@H]1Cc2cc(Cl)c3[nH]c(=O)n(CC(F)(F)F)c3c2CN(CC(F)(F)F)C1=O)N1CCC(N2CCc3ccccc3NC2=O)CC1	solubility [5]: < 1 µg/mL; concentration [6]: 80 nM; Activity (Callithrix jacchus [7]): 26%; fraction unbound [8]: 0.009; Papp A→B [10]: < 1.5 ×10⁻⁶ cm/s; pIC50 (Cytochrome P450 3A4): 5.08; Activity (Callithrix jacchus [14]): 65%; Cmax [15]: 87 nM; Papp [20]: 51.3 ×10⁻⁶ cm/s; pIC50 [16]: 9.92; Activity (Callithrix jacchus [17]): 84%; Papp B→A [19]: 2.4 ×10⁻⁶ cm/s
10.85	59%	44%	22%	230 nM	CCn1c(=O)[nH]c2c(Cl)cc3c(c21)CN(CC(F)(F)F)C(=O)[C@H](CC(=O)N1CCC(N2CCc4ccccc4NC2=O)CC1)C3	Activity (Callithrix jacchus [21]): 67%; Cmax [15]: 230 nM; pIC50 [16]: 10.05
10.22	7%	40%	40%	–	N#Cc1c[nH]c2c(Cl)cc3c(c12)CN(CC(F)(F)F)C(=O)[C@H](CC(=O)N1CCC(n2c(=O)[nH]c4ncccc42)CC1)C3	–
9.92	63%	49%	64%	36 nM	O=C(C[C@@H]1Cc2cc(Cl)c3[nH]c(=O)oc3c2CN(CC(F)(F)F)C1=O)N1CCC(n2c(=O)[nH]c3ncccc32)CC1	–
10.16	8.1%	22%	35%	480 nM	O=C(C[C@@H]1Cc2cc(Cl)c3c(c2CN(CC(F)(F)F)C1=O)C(F)(F)C(=O)N3)N1CCC(N2CCc3ccccc3NC2=O)CC1	–
10.37	100%	73%	56%	11 nM	Cn1c(=O)[nH]c2c(Cl)cc3c(c21)CN(CC(F)(F)F)C(=O)[C@H](CC(=O)N1CCC(N2CCc4ncccc4NC2=O)CC1)C3	–
9.07	1.6%	0.9%	0.8%	–	O=C(C[C@@H]1Cc2cc(Cl)c3[nH]ccc3c2CN(CC(F)(F)F)C1=O)N1CCC(N2CCc3ccccc3NC2=O)CC1	–
10.22	26%	38%	11%	–	N#Cc1c[nH]c2c(Cl)cc3c(c12)CN(CC(F)(F)F)C(=O)[C@H](CC(=O)N1CCC(N2CCc4ccccc4NC2=O)CC1)C3	–
10.59	41%	90%	90%	3 nM	O=C(C[C@@H]1Cc2cc(Cl)c3[nH]c(=O)n(CC(F)(F)F)c3c2CN(CC(F)(F)F)C1=O)N1CCC(n2c(=O)[nH]c3ncccc32)CC1	solubility [5]: < 1 µg/mL; Papp A→B [10]: < 1.5 ×10⁻⁶ cm/s; Papp [20]: 2.8 ×10⁻⁶ cm/s; Papp [18]: 2.3 ×10⁻⁶ cm/s; Papp B→A [19]: 16.5 ×10⁻⁶ cm/s
9.40	70%	80%	80%	–	NC(=O)c1c[nH]c2c(Cl)cc3c(c12)CN(CC(F)(F)F)C(=O)[C@H](CC(=O)N1CCC(n2c(=O)[nH]c4ncccc42)CC1)C3	–
